In ChEMBL document CHEMBL1156332, “Polysubstituted pyrazoles, part 6. Synthesis of some 1-(4-chlorophenyl)-4-hydroxy-1H-pyrazol-3-carbonyl derivatives linked to nitrogenous heterocyclic ring systems as potential antitumor agents” (2010):
The source made the active and inactive calls. The rule behind the calls is not given here.

Columns and labels:
Format in all cases: functional
[1] = system: HL-60(TB); assay: Growth inhibition of human HL-60(TB) cells after 48 hrs by sulforhodamine B assay; settings: HL-60, 48 h
How it was run: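 NCI 60-cell panel. Cells were preincubated 24 h at 37 °C in 5% CO2, then time-zero plates were TCA-fixed. Drugs were dissolved in DMSO and given at five concentrations (10-fold or half-log dilutions) for 48 h. Suspension cells were fixed with TCA (16% final), stained with 0.4% SRB and read at 515 nm. GI50 is the concentration giving 50% decrease in net growth, taken from log concentration–growth curves.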

[2] = system: K562; assay: Growth inhibition of human K562 cells after 48 hrs by sulforhodamine B assay
How it was run: (§1)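 NCI 60-line panel, five concentrations (0.01–100 µM) from DMSO stock diluted in medium with gentamicin. Cells were plated 24 h before dosing, with time-zero plates fixed at drug addition, then exposed 48 h at 37 °C, 5% CO₂. Adherent cells were fixed with cold TCA (10% final) and suspension cells with 16% TCA. Staining used 0.4% SRB, solubilised in 10 mM Tris and read at 515 nm. GI₅₀ was taken from log concentration–% growth curves.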

[3] = system: MOLT-4; assay: Growth inhibition of human MOLT4 cells after 48 hrs by sulforhodamine B assay; settings: MOLT-4, 48 h; how it was run: as §1
[4] = system: EKVX; assay: Growth inhibition of human EKVX cells after 48 hrs by sulforhodamine B assay; how it was run: as §1
[5] = system: NCI-H226; assay: Growth inhibition of human NCI-H226 cells after 48 hrs by sulforhodamine B assay; settings: NCI-H226, 48 h; how it was run: as §1
[6] = system: NCI-H460; assay: Growth inhibition of human NCI-H460 cells after 48 hrs by sulforhodamine B assay; settings: NCI-H460, 48 h; how it was run: as §1
[7] = system: NCI-H522; assay: Growth inhibition of human NCI-H522 cells after 48 hrs by sulforhodamine B assay; settings: NCI-H522, 48 h; how it was run: as §1
[8] = system: HCT-15; assay: Growth inhibition of human HCT15 cells after 48 hrs by sulforhodamine B assay; settings: HCT-15, 48 h; how it was run: as §1
[9] = system: SW-620; assay: Growth inhibition of human SW620 cells after 48 hrs by sulforhodamine B assay; settings: SW-620, 48 h
How it was run: (§2)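 Adherent lines plated and held 24 h at 37 °C, 5% CO2, 100% humidity; time-zero plates TCA-fixed at drug addition. Drugs from DMSO stocks were made into five concentrations by 10-fold or half-log serial dilution and applied for 48 h continuous exposure. Cells were fixed with cold TCA (10% final) for 60 min at 4 °C, then stained with 0.4% SRB in 1% acetic acid for 10 min. Dye was solubilized in 10 mM Tris base and read at 515 nm. GI50 was taken from log concentration–growth curves.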

[10] = system: SNB-19; assay: Growth inhibition of human SNB19 cells after 48 hrs by sulforhodamine B assay; settings: SNB-19, 48 h; how it was run: as §2
[11] = system: SK-MEL-2; assay: Growth inhibition of human SK-MEL-2 cells after 48 hrs by sulforhodamine B assay; how it was run: as §2
[12] = system: UACC-257; assay: Growth inhibition of human UACC257 cells after 48 hrs by sulforhodamine B assay; settings: UACC-257, 48 h; how it was run: as §2
[13] = system: UACC-62; assay: Growth inhibition of human UACC62 cells after 48 hrs by sulforhodamine B assay; settings: UACC-62, 48 h; how it was run: as §2
[14] = system: IGROV-1; assay: Growth inhibition of human IGROV1 cells after 48 hrs by sulforhodamine B assay; settings: IGROV-1, 48 h; how it was run: as §1
[15] = system: OVCAR-8; assay: Growth inhibition of human OVCAR8 cells after 48 hrs by sulforhodamine B assay; settings: OVCAR-8, 48 h; how it was run: as §1
[16] = system: CAKI-1; assay: Growth inhibition of human Caki1 cells after 48 hrs by sulforhodamine B assay; settings: CAKI-1, 48 h; how it was run: as §1
[17] = system: PC-3; assay: Growth inhibition of human PC3 cells after 48 hrs by sulforhodamine B assay; settings: PC-3, 48 h; how it was run: as §1
[18] = system: DU-145; assay: Growth inhibition of human DU145 cells after 48 hrs by sulforhodamine B assay; settings: DU-145, 48 h; how it was run: as §1
[19] = system: NCI/ADR-RES; assay: Growth inhibition of human NCI/ADR-RES cells after 48 hrs by sulforhodamine B assay; how it was run: as §1
[20] = Growth inhibition of human Hs 578T cells after 48 hrs by sulforhodamine B assay; how it was run: as §1
[21] = system: MDA-MB-435; assay: Growth inhibition of human MDA-MB-435 cells after 48 hrs by sulforhodamine B assay; settings: MDA-MB-435, 48 h; how it was run: as §1
[22] = system: T47D; assay: Growth inhibition of human T47D cells after 48 hrs by sulforhodamine B assay; how it was run: as §2
[23] = Cytotoxicity against human leukemia cells after 48 hrs by sulforhodamine B assay; settings: Leukemia cell
How it was run: (§3)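 NCI five-dose screen: about 60 human tumour lines grouped into nine subpanels were plated and incubated 24 h before dosing. Compounds went in as DMSO stock and were diluted in medium to five final concentrations (0.01–100 µM). Exposure was 48 h continuous at 37 °C, 5% CO₂, followed by TCA fixation and SRB staining read at 515 nm. Per-line GI₅₀, TGI and LC₅₀ came from log concentration–% growth curves, averaged per subpanel as MG-MID.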

[24] = Cytotoxicity against human lung cancer cells after 48 hrs by sulforhodamine B assay; settings: Cancer cell lines; how it was run: as §3
[25] = Cytotoxicity against human colon cancer cells after 48 hrs by sulforhodamine B assay; settings: Cancer cell lines; how it was run: as §3
[26] = system: SR; assay: Growth inhibition of human SR cells after 48 hrs by sulforhodamine B assay
How it was run: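 Suspension leukemia line pre-incubated 24 h at 37 °C, 5% CO2; time-zero plates fixed at drug addition. Five drug concentrations were made by serial dilution from DMSO stocks and applied for 48 h. Settled cells were fixed with 80% TCA (16% final), stained with 0.4% SRB in 1% acetic acid, solubilized in 10 mM Tris base, and read at 515 nm. GI50 = concentration giving 50% decrease in net growth.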

Structure (SMILES) | GI50 [1] | GI50 [4] | GI50 [5] | GI50 [6] | GI50 [7] | GI50 [8] | GI50 [9] | GI50 [10] | GI50 [12] | GI50 [13] | GI50 [14] | GI50 [15] | GI50 [16] | GI50 [18] | GI50 [19] | GI50 [20] | GI50 [21] | GI50 [22] | GI50 [23] | TGI [23] | other results
Cc1c2c(nn1C(=O)c1nn(-c3ccc(Cl)cc3)cc1O)-c1ccccc1CC2 | 51 nM | 71 nM | 45 nM | 28 nM | 55 nM | 52 nM | 360 nM | 45 nM | 210 nM | 51 nM | 43 nM | 53 nM | 127 nM | 50 nM | 46 nM | 21 nM | 37 nM | 59 nM | 42 nM | 10200 nM | GI50 ([2]; K562, 48 h): 30 nM; GI50 [3]: 43 nM; GI50 ([11]; SK-MEL-2, 48 h): 5540 nM; GI50 [17]: 37 nM; GI50 [24]: 47 nM; TGI [24]: 68100 nM; GI50 [25]: 221 nM; TGI [25]: 86300 nM
N#Cc1cnn(C(=O)c2nn(-c3ccc(Cl)cc3)cc2O)c1N | 330 nM | 380 nM | 370 nM | 190 nM | 210 nM | 340 nM | 520 nM | 450 nM | 560 nM | 300 nM | 360 nM | 480 nM | 280 nM | 570 nM | 370 nM | 190 nM | 290 nM | 300 nM | 270 nM | 3230 nM | GI50 ([2]; K562, 48 h): 250 nM; GI50 [3]: 290 nM; GI50 [26]: 280 nM; GI50 ([11]; SK-MEL-2, 48 h): 910 nM; GI50 [17]: 330 nM; LC50 (concentration killing 50% of cells) [23]: 44300 nM; GI50 [24]: 320 nM; LC50 (concentration causing 50% net cell kill) [24]: 69400 nM; TGI [24]: 10800 nM; GI50 [25]: 610 nM; TGI [25]: 12600 nM; CC50 ([25]; read-out: LC50 (the source's name)): 64300 nM
CC1=NN(C(=O)c2nn(-c3ccc(Cl)cc3)cc2O)C(=O)C1 | 1170 nM | 2210 nM | 1400 nM | 370 nM | 2840 nM | 680 nM | 3410 nM | 3160 nM | 1060 nM | 1800 nM | 510 nM | 1490 nM | 1060 nM | 5220 nM | 1890 nM | 280 nM | 1200 nM | 2660 nM | 1030 nM | 52900 nM | GI50 ([2]; K562, 48 h): 650 nM; GI50 [3]: 1870 nM; GI50 [26]: 420 nM; GI50 [24]: 1820 nM; TGI [24]: 78200 nM; GI50 [25]: 3090 nM; TGI [25]: 95400 nM
O=C(c1nn(-c2ccc(Cl)cc2)cc1O)n1nc(-c2ccco2)cc1C(F)(F)F | 2420 nM | 1990 nM | 2710 nM | 780 nM | 2670 nM | 1440 nM | 4750 nM | 4370 nM | 2670 nM | 2160 nM | 920 nM | 1880 nM | 2430 nM | 10500 nM | 1600 nM | 640 nM | 1970 nM | 4160 nM | 1760 nM | 80700 nM | GI50 ([2]; K562, 48 h): 1720 nM; GI50 [3]: 2550 nM; GI50 ([11]; SK-MEL-2, 48 h): 3820 nM; GI50 [17]: 26300 nM; GI50 [24]: 3190 nM; TGI [24]: 78900 nM; GI50 [25]: 4590 nM; TGI [25]: 88500 nM
Cc1cc(C)n(C(=O)c2nn(-c3ccc(Cl)cc3)cc2O)n1 | 3960 nM | 4870 nM | 4660 nM | 2380 nM | 7370 nM | 3530 nM | 8020 nM | 3600 nM | 16600 nM | 3460 nM | 3160 nM | 5960 nM | 4230 nM | 6230 nM | 4420 nM | 3210 nM | 3940 nM | 3660 nM | 3650 nM | 74300 nM | GI50 [2]: inactive; GI50 [26]: inactive; GI50 [17]: 7050 nM; GI50 [24]: 4690 nM; TGI [24]: 81700 nM; GI50 [25]: 8130 nM; TGI [25]: 85100 nM
O=C1CC(=O)N(C(=O)c2nn(-c3ccc(Cl)cc3)cc2O)N1 | 770 nM | 850 nM | 730 nM | 310 nM | 300 nM | 490 nM | 2320 nM | 510 nM | 1860 nM | 390 nM | 380 nM | 640 nM | 650 nM | 980 nM | 940 nM | 190 nM | 330 nM | 450 nM | 420 nM | 10800 nM | GI50 ([2]; K562, 48 h): 290 nM; GI50 [3]: 410 nM; GI50 [26]: 260 nM; GI50 [11]: inactive; GI50 [17]: 360 nM; GI50 [24]: 510 nM; TGI [24]: 80300 nM; GI50 [25]: 1510 nM; TGI [25]: 86200 nM
